# Screens deposited in PubChem by several laboratories.
# HSF1 activator: HSF-1 activators, primary screen, NIH3T3-HGL cells, MG132 stress, luminescence, single point. hit rate 1.7% among 300,000. AID 504408, 2011. activation, % at 9 µM. NIH3T3-HGL HSF-1 luciferase reporter, 8 h; 100% = twice DMSO control signal;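 active = mean replicate activation of at least 50% with a set share of replicates each reaching 50%; inconclusive = only one of those two conditions met; inactive = mean below 50% and too few replicates reaching it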;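 also: 0% = median of the neutral control wells and 100% = twice that signal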
# Hsp70 activator: Hsp70 transcriptional activators, primary screen, cell-based, HeLa, Hsp70 promoter luciferase, luminescence, 10 µM; hit rate 0.04% among 200,000; HeLa Hsp70 promoter luciferase reporter; scaled: vehicle 0, proteasome-inhibitor control 100%; activation, % at 10 µM;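 active = activation above the mean across all tested compounds plus 3 SD, cutoff set per campaign, cut at about 5.5% in these data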;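 also: 100% = MG132 at 30 µM as the positive control and 0% = DMSO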
# HSF1 inh: HSF1 inhibitors in luciferase reporter cells, primary screen, cell-based, NIH3T3, luminescence. hit rate 0.77% among 300,000. NIH3T3-HGL HSE-luciferase, MG132-induced, luminescence 8 h; active compounds read low. activity change, negative = inhibition, % at 7.5 µM (by protocol);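 active = more than half of replicate wells show activity change below -50%, luminescence cut by over half; inconclusive = some wells, but at most half, below -50%; inactive = no replicate well below -50%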;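 also: luciferase reports HSF-1 transcriptional activity via heat shock element; 0% = median of DMSO wells and -100% = zero luminescence signal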
# T cruzi repl: inhibitors of intracellular T. cruzi growth, primary screen, luminescence, NIH3T3 host cells | T. cruzi beta-gal in NIH3T3, 90 h | inhibition, % (concentration not given with the values) | hit rate 1.4% among 300,000 | AID 1885, 2009;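 active = mean inhibition across valid replicates above about 55%, limit read from the data; inconclusive = mean below that limit but half or more replicates reach it; inactive = mean below it, under half of replicates reach it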;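 also: signal also drops with host cell toxicity which is not excluded here; 0% = plate median of DMSO wells and 100% = zero luminescence signal; higher percent means less beta-gal luminescence so fewer parasites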
#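 assay system = mouse NIH/3T3 fibroblasts infected with β-gal-expressing T. cruzi Tulahuen C4 | input = 5,000 NIH/3T3 host cells per well | buffer or medium = DMEM plus 2% FBS | timing = 3 h host attachment, then at least 90 h co-culture | measured by = GalScreen luminescence, 60 min | evaluation = luminescence reflecting intracellular parasite burden, expressed as percent inhibition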
# L major viab: Leishmania major promastigote growth inhibition, primary screen | Leishmania major promastigotes, resazurin fluorescence viability | inhibition, % at 10 µM | hit rate 9% among 200,000 | AID 1063, 2008; in the data active = inhibition above about 50%;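 also: promastigotes grown with compound for 44 hours at 28 °C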
# Numbers without * were called inactive; ? = inconclusive; . = not tested or not shown. Shown is part of a subset that was picked to be rich in hits.
SMILES,HSF1 activator,Hsp70 activator,HSF1 inh,T cruzi repl,L major viab
NC(N)=N/N=C/c1ccccc1,-2,0,-7,62*,26
COc1ccc(NS(=O)(=O)c2ccc(NC(C)=O)cc2)c(OC)c1,17,0,-5,9,-8
O=C(NC(=S)Nc1ccc2c(c1)OCCO2)c1ccccc1F,86*,0,23,-14,-9
O=C(NCc1ccccc1)N1CCN(c2ccc(Cl)c(Cl)c2)CC1,-14,0,-12,4,-1
COc1ccc(OC)c(CN2CCC(CO)(CCOc3ccccc3)CC2)c1,47,0,10,3,14
CS(=O)(=O)c1ccccc1C(=O)Nc1cccc2ncccc12,8,.,1,-10,.
CCN1C(=O)c2cccc3c(S(=O)(=O)NCCCN4CCOCC4)ccc1c23,-5,0,3,4,78*
CN(C)c1cc[n+](CC(=O)c2ccc(Br)cc2)cc1,39,0,11,-4,3
O=C(Nc1nnc(-c2cccs2)o1)c1cccc(F)c1,-26,0,-11,26,94*
CC1CCCCN1S(=O)(=O)c1ccc(C(=O)Nc2nnc(-c3ccncc3)o2)cc1 (stereo not given),2,0,-2,-53,8
CCOC(=O)C1CCCN(c2ncnc3c2[nH]c2cccc(OC)c23)C1 (stereo not given),-3,0,6,9,76*
CC1=CC(=O)C=C(C)C1=NOC(=O)/C=C\c1ccccc1,65*,0,42,-31,53*
COc1cc(OC)c(C2C(C#N)=C(C)NC(C)=C2C#N)c(C(=O)O)c1,22,.,-4,-1,.
C=CCNC(=S)Nc1sc2c(c1C#N)CCCC2,-62,0,-54*,-8,58*
NNC(=S)NC1CCS(=O)(=O)C1 (stereo not given),7,.,0,-4,.
Cc1ccc(C)c(NC(=S)N2CCN(CCO)CC2)c1,-1,0,-6,-4,46
COc1ccccc1N1CCN(C(=O)c2ccc(CN3CCOCC3)cc2)CC1,-8,0,0,-17,-15
COC(=O)CNC(c1ccccc1)c1cc(Br)ccc1NC(=O)CCN1CCOCC1 (stereo not given),48,0,24,68*,100*
CNC(=S)N(CCc1c(C)[nH]c2ccc(OC)cc12)Cc1ccco1,-40,.,-26,-18,.
CCCCNC1C(CC)C(CCC)C(C#N)(C#N)C1(C#N)C#N (stereo not given),118*,0,84,-7,14
Cc1cc(C(=O)O)ccc1-n1c(C)cc(/C=C(/C#N)C(=O)Nc2ccccc2)c1C,5,0,0,2,-10
COc1ccc(N(CC(=O)NCc2ccc(F)cc2)C(=O)Cn2nnc(-c3ccc(C)o3)n2)cc1OC,-90,.,-87*,3,.
O=C(Nc1ccccc1C(=O)N1CCCCC1)NC1CCCCC1,1,0,-7,-11,-6
CN(C)/C=C/C1=CC(=O)CC(C)(C)C1,1,0,-6,13,-2
Cc1ccc(C)c(N2CCN(c3nnnn3-c3ccccc3)CC2)c1,3,0,-2,22,63*
SMILES,HSF1 activator,Hsp70 activator,HSF1 inh,T cruzi repl,L major viab
Fc1ccccc1CN1CCCN(C(=S)Nc2cccc(Cl)c2)C1,.,0,.,19,86*
COc1ccc(C(=O)N/N=C/c2cc(Br)ccc2O)cc1OC,3,.,2,56*,.
CCCCOc1ccc(CN2CCCCC2)cc1,2,0,-2,59*,93*
Cc1ccc(C(=O)NC(=S)Nc2cccnc2Cl)cc1,65*,.,33,-4,.
COc1ccc(C(=O)c2sc3nc(-c4ccccc4)ccc3c2N)cc1,19,0,-3,25,32
NC(=O)C1(C(N)=O)OC1c1ccc(Cl)c(Cl)c1 (stereo not given),1,.,-6,3,.
COc1cccc(/C=N/n2nnnc2N)c1OCC#N,0,.,2,-7,.
CC(CC(=O)NCCc1ccc(Cl)cc1)S(=O)(=O)c1ccc2c(c1)NC(=O)CO2 (stereo not given),-5,.,7,4,.
O=C(Oc1cccc2ccccc12)c1ccco1,4,0,9,-11,9
CCOc1cccc(OCCCNCCCOC)c1,.,0,.,-22,88*
CCOC(=O)COc1coc(CN2CCN(c3ccc(F)cc3)CC2)cc1=O,-1,.,-2,6,.
COc1ccc(-n2ncc3c2CC(C)(C)CC3NC(=O)CCCN2CCCC2=O)cc1 (stereo not given),1,.,2,10,.
CCCCOC(=O)C1=C(C)Nc2ncnn2C1c1cccc(OC)c1 (stereo not given),-12,0,-1,-10,61*
Cc1cc2nc(C)n(CCCNC(=O)Nc3ccc(F)cc3)c2cc1C,7,-1,-1,-2,91*
COc1ccc(C(=O)N2CCN(c3nc4cc(C)ccc4cc3C#N)CC2)c(OC)c1,10,0,0,-6,63*
CN(Cc1ccccc1)C(=O)c1cc(-c2ccc(Br)cc2)on1,62*,0,18,0,-4
CCN1C(=O)C(CC(=O)Nc2ccc(OC)cc2)N(Cc2ccc3c(c2)OCO3)C1=S (stereo not given),-83,0,-78*,7,48
O=[N+]([O-])c1cccc(C2CC(c3ccccc3)=NN2c2ccccc2)c1 (stereo not given),16,.,5,47,.
COc1ccccc1NC(=O)CSc1nnc(C2CCCCC2)n1-c1ccccc1,-13,.,-5,44,.
O=C(CC1SC(=Nc2ccc(OC(F)F)cc2)N(CCN2CCOCC2)C1=O)Nc1ccc(F)cc1F (stereo not given),7,0,1,19,62*
O=C(c1cc2c(s1)CCCC2)N1CCN(S(=O)(=O)c2ccccc2C(F)(F)F)CC1,8,0,-1,40,77*
Cc1ccc(OCCN2CCN(C)CC2)c([N+](=O)[O-])c1,34,0,0,16,95*
CC1CCc2c(C(=O)NCCCN3CCOCC3)csc2C1 (stereo not given),-10,0,9,18,93*
CSc1ccc(S(=O)(=O)N2CCC(C(=O)NCCN3CCOCC3)CC2)cc1,3,.,-1,-1,.
COc1cccc2cc(C(N)=O)/c(=N/NC(=O)COc3ccc(Cl)cc3)oc12,-5,0,0,-14,-1
